Reference: publication PMC4924508 (Theranostics, 2016)
Square brackets hold non-standard residues; d marks the D form. Peptide text beside a SMILES is read from it. * marks the point of attachment. Biotin = O=C1N[C@H]2[C@H](CS[C@H]2CCCCC(=O)*)N1

How the values were obtained:
[1] = Serum stability study in normal mouse serum, MALDI-TOF MS; format: in vitro ADME; conditions: 37 °C, result in words
[2] = system: 4T1 breast carcinoma tumors / M2-like TAMs; experiment: In vivo biodistribution study in 4T1 tumor model; parameters: species or system mouse; conditions: 20 min after injection, n = 3, result in words
In short: (§1)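 Female BALB/c mice (6 week-old) received CT-26 cells in the right flank or 4T1 cells in the mammary fat pad, and were used 2 weeks later (tumor diameter ≤1.5 cm). Sulfo-Cy5-labeled test compound (2.24 nmol, PBS/10% DMSO) or PBS was injected retro-orbitally. After 20 min, mice were PBS-perfused. Tumors were enzymatically dissociated, Fc-blocked, stained for CD11b/Ly-6G/F4/80, PFA-fixed and run on flow cytometry. Subsets were compared by one-way ANOVA/Tukey.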

[3] = system: CT-26 colon carcinoma tumors / M2-like TAMs; experiment: In vivo biodistribution study in CT-26 tumor model; parameters: species or system mouse; conditions: 20 min after injection, n = 5, result in words
In short: as §1

Compound | protection against endolytic cleavage at the W10/W11 site in serum [1] | further results
CC(=O)N[C@@H](Cc1ccc(O)cc1)C(=O)N[C@@H](CCC(=O)O)C(=O)N[C@@H](CCC(N)=O)C(=O)N[C@@H](CC(=O)O)C(=O)N1CCC[C@H]1C(=O)N[C@@H](Cc1c[nH]c2ccccc12)C(=O)NCC(=O)N[C@H](C(=O)N[C@@H](CCCNC(=N)N)C(=O)N[C@@H](Cc1ccc(O)cc1)C(=O)N[C@@H](Cc1c[nH]c2ccccc12)C(=O)N[C@@H](Cc1ccc(O)cc1)C(=O)NCC(=O)NCC(=O)NCC(=O)N[C@@H](CO)C(=O)N[C@H](CCCCN)C(=O)N[C@H](CCCCN)C(=O)N[C@H](CCCCN)C(=O)N[C@@H](CCCCNC(=O)CCCC[C@@H]1SC[C@@H]2NC(=O)N[C@@H]21)C(N)=O)C(C)C [AcM2pep(RY)Biotin] (Ac-YEQDPWGVRYWYGGGS[dK][dK][dK]K(Biotin)-NH2) | did not improve serum stability at the W10/W11 site | –
CC(=O)N[C@@H](Cc1ccc(O)cc1)C(=O)N[C@@H](CCC(=O)O)C(=O)N[C@@H](CCC(N)=O)C(=O)N[C@@H](CC(=O)O)C(=O)N1CCC[C@H]1C(=O)N[C@@H](Cc1c[nH]c2ccccc12)C(=O)NCC(=O)N[C@H](C(=O)N[C@@H](CCCCN)C(=O)N[C@@H](Cc1c[nH]c2ccccc12)C(=O)N[C@@H](Cc1c[nH]c2ccccc12)C(=O)N[C@@H](Cc1ccc(O)cc1)C(=O)NCC(=O)NCC(=O)NCC(=O)N[C@@H](CO)C(=O)N[C@@H](CCCCN)C(=O)N[C@@H](CCCCN)C(=O)N[C@@H](CCCCN)C(=O)N[C@@H](CCCCNC(=O)CCCC[C@@H]1SC[C@@H]2NC(=O)N[C@@H]21)C(N)=O)C(C)C [AcM2pepBiotin] (Ac-YEQDPWGVKWWYGGGSKKKK(Biotin)-NH2) | – | overall serum stability [1]: did not improve the overall serum stability; resistance to N-terminal (exolytic) degradation in serum [1]: resistant to N-terminal degradation
CC(=O)N[C@@H](Cc1ccc(O)cc1)C(=O)N[C@@H](CCC(=O)O)C(=O)N[C@@H](CCC(N)=O)C(=O)N[C@@H](CC(=O)O)C(=O)N1CCC[C@H]1C(=O)N[C@@H](Cc1c[nH]c2ccccc12)C(=O)NCC(=O)N[C@H](C(=O)N[C@@H](CCCNC(=N)N)C(=O)N[C@@H](Cc1c[nH]c2ccccc12)C(=O)N[C@@H](Cc1c[nH]c2ccccc12)C(=O)N[C@@H](Cc1ccc(O)cc1)C(=O)NCC(=O)NCC(=O)NCC(=O)N[C@@H](CO)C(=O)N[C@@H](CCCCN)C(=O)N[C@@H](CCCCN)C(=O)N[C@@H](CCCCN)C(=O)N[C@@H](CCCCNC(=O)CCCC[C@@H]1SC[C@@H]2NC(=O)N[C@@H]21)C(N)=O)C(C)C [K9R] (Ac-YEQDPWGVRWWYGGGSKKKK(Biotin)-NH2) | did not confer protection at the W10/W11 site | –
CC(=O)N[C@@H](Cc1ccc(O)cc1)C(=O)N[C@@H](CCC(=O)O)C(=O)N[C@@H](CCC(N)=O)C(=O)N[C@@H](CC(=O)O)C(=O)N1CCC[C@H]1C(=O)N[C@@H](Cc1c[nH]c2ccccc12)C(=O)NCC(=O)N[C@H](C(=O)N[C@@H](CCCCN)C(=O)N1CCC[C@H]1C(=O)N[C@@H](Cc1c[nH]c2ccccc12)C(=O)N[C@@H](Cc1ccc(O)cc1)C(=O)NCC(=O)NCC(=O)NCC(=O)N[C@@H](CO)C(=O)N[C@H](CCCCN)C(=O)N[C@H](CCCCN)C(=O)N[C@H](CCCCN)C(=O)N[C@@H](CCCCNC(=O)CCCC[C@@H]1SC[C@@H]2NC(=O)N[C@@H]21)C(N)=O)C(C)C [W10P] (Ac-YEQDPWGVKPWYGGGS[dK][dK][dK]K(Biotin)-NH2) | did not confer protection at the W10/W11 site | –
CC(=O)N[C@@H](Cc1ccc(O)cc1)C(=O)N[C@@H](CCC(=O)O)C(=O)N[C@@H](CCC(N)=O)C(=O)N[C@@H](CC(=O)O)C(=O)N1CCC[C@H]1C(=O)N[C@@H](Cc1c[nH]c2ccccc12)C(=O)NCC(=O)N[C@H](C(=O)N[C@@H](CCCCN)C(=O)N[C@@H](Cc1ccc(O)cc1)C(=O)N[C@@H](Cc1c[nH]c2ccccc12)C(=O)N[C@@H](Cc1ccc(O)cc1)C(=O)NCC(=O)NCC(=O)NCC(=O)N[C@@H](CO)C(=O)N[C@H](CCCCN)C(=O)N[C@H](CCCCN)C(=O)N[C@H](CCCCN)C(=O)N[C@@H](CCCCNC(=O)CCCC[C@@H]1SC[C@@H]2NC(=O)N[C@@H]21)C(N)=O)C(C)C [W10Y] (Ac-YEQDPWGVKYWYGGGS[dK][dK][dK]K(Biotin)-NH2) | did not confer protection at the W10/W11 site | –
CC(=O)N[C@@H](Cc1ccc(O)cc1)C(=O)N[C@@H](CCC(=O)O)C(=O)N[C@@H](CCC(N)=O)C(=O)N[C@@H](CC(=O)O)C(=O)N1CCC[C@H]1C(=O)N[C@@H](Cc1c[nH]c2ccccc12)C(=O)NCC(=O)N[C@H](C(=O)N[C@@H](CCCCN)C(=O)N[C@H](Cc1c[nH]c2ccccc12)C(=O)N[C@@H](Cc1c[nH]c2ccccc12)C(=O)N[C@@H](Cc1ccc(O)cc1)C(=O)NCC(=O)NCC(=O)NCC(=O)N[C@@H](CO)C(=O)N[C@@H](CCCCN)C(=O)N[C@@H](CCCCN)C(=O)N[C@@H](CCCCN)C(=O)N[C@@H](CCCCNC(=O)CCCC[C@@H]1SC[C@@H]2NC(=O)N[C@@H]21)C(N)=O)C(C)C [W10w] (Ac-YEQDPWGVK[dW]WYGGGSKKKK(Biotin)-NH2) | effective protection against endolytic cleavage at the W10/W11 site | –
CC(=O)N[C@@H](Cc1ccc(O)cc1)C(=O)N[C@@H](CCC(=O)O)C(=O)N[C@@H](CCC(N)=O)C(=O)N[C@@H](CC(=O)O)C(=O)N1CCC[C@H]1C(=O)N[C@@H](Cc1c[nH]c2ccccc12)C(=O)NCC(=O)N[C@H](C(=O)N[C@@H](CCCNC(=N)N)C(=O)N[C@@H](Cc1ccc(O)cc1)C(=O)N[C@@H](Cc1c[nH]c2ccccc12)C(=O)N[C@H](Cc1ccc(O)cc1)C(=O)NCC(=O)NCC(=O)NCC(=O)N[C@@H](CO)C(=O)N[C@H](CCCCN)C(=O)N[C@H](CCCCN)C(=O)N[C@H](CCCCN)C(=O)N[C@@H](CCCCNC(=O)CCCC[C@@H]1SC[C@@H]2NC(=O)N[C@@H]21)C(N)=O)C(C)C [Y12y] (Ac-YEQDPWGVRYW[dY]GGGS[dK][dK][dK]K(Biotin)-NH2) | did not improve serum stability at the W10/W11 site | –
CGYEQDPWGVRYWYGCkkk(k(N3)-sulfoCy5) (disulfide) [Cyclic M2pep(RY)-sulfoCy5] | – | intratumoral accumulation in M2-like TAMs (flow cytometry) [2]: accumulated preferentially in M2-like TAMs; intratumoral selectivity to M2-like TAMs over M1-like TAMs and CD11b- cells [3]: selectivity to M2-like TAMs over M1-like TAMs and non-TAM CD11b^- cells was observed; intratumoral uptake in M2-like TAMs (flow cytometry) [3]: significantly higher uptake in M2-like TAMs compared to M2pep-sulfoCy5
YEQDPWGVKWWYGGGSKKK(k(N3)-sulfoCy5) [M2pep-sulfoCy5] | – | intratumoral selectivity to M2-like TAMs over M1-like TAMs and CD11b- cells [3]: selectivity to M2-like TAMs over M1-like TAMs and non-TAM CD11b^- cells was observed
